Compounds with a hit are over-represented: about 2.8% of the library has one in this group of screens.
HTR2A ag = mouse HTR2A agonism via beta-arrestin recruitment. activation, % at 7.6 µM. AID 624169. 360,000 compounds, 0.66% hits. CHO-K1 mHTR2A beta-arrestin complementation, luminescence; percent of 30 µM serotonin response. P35363;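 active = activation above a run cutoff, the mean activation of all tested compounds plus 3 SD, cut at about 14% in these data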
MC4R ag barr = human MC4R agonism via beta-arrestin; AID 540308; U2OS MC4R beta-arrestin complementation, luminescence; percent of melanotan II response, DMSO zero; activation, % at 8.9 µM; 360,000 compounds, 0.98% hits; P32245;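 active = activation above a per-plate cutoff, the mean activation of sample wells on that plate plus 3 SD, cut at about 8% in these data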
Target sequence (P32245 whole entry, looked up): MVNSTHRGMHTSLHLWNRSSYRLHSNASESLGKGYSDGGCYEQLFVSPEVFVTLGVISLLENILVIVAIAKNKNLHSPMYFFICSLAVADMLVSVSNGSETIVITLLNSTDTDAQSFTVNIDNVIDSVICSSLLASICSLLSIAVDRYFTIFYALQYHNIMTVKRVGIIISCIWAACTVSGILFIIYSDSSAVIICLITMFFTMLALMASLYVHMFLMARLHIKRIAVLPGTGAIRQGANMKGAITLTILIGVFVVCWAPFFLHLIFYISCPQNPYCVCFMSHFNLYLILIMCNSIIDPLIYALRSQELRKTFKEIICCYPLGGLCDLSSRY
MC4R antag cAMP = human MC4R antagonism in cAMP assay; P32245; MC4R-expressing cells, MTII-stimulated cAMP, LANCE TR-FRET; inhibition, % at 6.5 µM; 360,000 compounds, 0.48% hits; AID 540295;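 active = inhibition above its plate's cutoff, the mean of tested wells on that plate plus 3 SD, cut at about 29% in these data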
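system = U2OS cells with stable human MC4R expression | also added = Melanotan II challenge after compound preincubation | dosing = one concentration, 6.5 µM nominal | incubation = compound 30 min, challenge 1 h, detection 1 h | measured by = TR-FRET with Eu-cAMP and labeled anti-cAMP, 671 nm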
EBI2 block = antagonists of human EBI2 receptor; P32249; EBI2 beta-arrestin recruitment, luminescence, 7a,25-OHC stimulated; inhibition, % at 5 µM; 360,000 compounds, 0.81% hits; AID 651636; in the data active = inhibition above about 38%;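 also: enzyme fragment complementation signal reports receptor beta-arrestin coupling in cells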
MC4R barr conf = human MC4R beta-arrestin agonism confirmation | shares compounds with MC4R ag barr | U2OS MC4R beta-arrestin recruitment, luminescence; scaled DMSO 0%, Melanotan II 100% | activation, % at 8.9 µM | 2,400 compounds, 31% hits;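 active = mean activation across replicates above the hit cutoff set in the earlier primary screen, cut at about 8% in these data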
MOR-DOR barr ag = activates mu-delta opioid heterodimer, MC4R agonist counter-screen; shares compounds with MC4R ag barr; U2OS PathHunter beta-arrestin, beta-gal luminescence; percent of deltorphin B response, DMSO zero; activation, % at 9.2 µM; 2,400 compounds, 5.8% hits;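 active = mean activation across replicates exceeds the hit threshold derived in the earlier primary screen, cut at about 18% in these data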
Large screens that a line does not name were inactive (follow-up assays come after a bar, where shown).

O=C(COC(=O)/C=C/c1ccc(Cl)cc1)Nc1ccc2c(c1)OCCO2	MC4R ag barr 24.0 | MC4R barr conf inactive | MOR-DOR barr ag inactive
COc1cccc(NCc2cc3c(C(C)(C)C)nn(-c4ccccc4)c3[nH]c2=O)c1	MC4R ag barr 13 | MC4R barr conf inactive | MOR-DOR barr ag inactive
NC(CCc1ccccc1)c1csc(Nc2ccc(C(=O)c3ccccc3)cc2)n1 (stereo not given)	MC4R ag barr 13.1 | MC4R barr conf 20.1 | MOR-DOR barr ag inactive
N#Cc1ccccc1NC(=O)c1ccc(-c2ccccc2Cl)o1	MC4R ag barr 21.7 | MC4R barr conf inactive | MOR-DOR barr ag inactive
COc1ncccc1C(=O)N1CCCC(C(=O)Nc2cccc(-c3ccc(F)cc3)c2)C1 (stereo not given)	none
S=c1[nH]nc(-c2cccnc2)o1	none
C[C@@H]1CN([C@@H](C)CO)C(=O)c2cc(Br)cnc2O[C@H]1CN(C)Cc1cccnc1	none
CCC(=O)NN1CCN(c2ccncc2S(=O)(=O)N2CCCCC2)CC1	none
CCOC(=O)c1[nH]c(C)c(C(=O)OCCOc2cccc(C)c2)c1C	MC4R ag barr 12 | MC4R barr conf 8.5 | MOR-DOR barr ag inactive
CC1(Oc2cccc(F)c2)CCN(Cc2ccc(-c3ccccc3)o2)C1 (stereo not given)	MC4R ag barr 10.0 | MC4R barr conf inactive | MOR-DOR barr ag inactive
Cc1ccc(-c2nc(C=Nc3cccc(C)c3)c(O)o2)cc1	MC4R ag barr 13.8 | MC4R barr conf inactive | MOR-DOR barr ag inactive
CC(C)(C)c1ccc(C(=O)N2CCC2(C)C(=O)NCCC#N)cc1 (stereo not given)	none
CCNC(=O)N(C)C[C@H]1N[C@@](Cc2ccccc2)(C(=O)OC)[C@H]2C(=O)N(C)C(=O)[C@@H]12	none
O=C(Nc1cc([N+](=O)[O-])ccc1O)c1cccc(C(=O)Nc2cc([N+](=O)[O-])ccc2O)c1	none
Cc1ccc(CN2C(=O)C(CC(C)C)Nc3ncnc(N4CCN(c5ccccn5)CC4)c32)cc1 (stereo not given)	none
Cc1c(Cc2ccccc2)sc(NC(=O)Cc2ccccc2)c1C(N)=O	MC4R ag barr 11.3 | MC4R barr conf inactive | MOR-DOR barr ag inactive
O=C(OCC(=O)N1CCN(c2ccccc2)CC1)c1cc(F)c(F)cc1Cl	none
Cc1cc(=O)n2c(nc3ccccc32)s1	none
CC(NC(=O)COC(=O)c1cc2ccccc2cc1O)c1ccccc1 (stereo not given)	MC4R ag barr 18 | MC4R barr conf 12 | MOR-DOR barr ag inactive
O=C1CC(SC(=Nc2ccccc2)Nc2ccccc2)C(=O)N1c1ccc(Cl)cc1 (stereo not given)	MC4R ag barr 12 | MC4R barr conf inactive | MOR-DOR barr ag inactive
NC(Cc1ccc(C(F)(F)F)cc1)c1csc(Nc2cc(NCc3ccco3)ncn2)n1 (stereo not given)	MC4R ag barr 12.1 | MC4R barr conf 43.4 | MOR-DOR barr ag 25.8
CCCCNc1cnn(-c2ccccc2)c(=O)c1Cl	none
O=C(COc1ccc(S(=O)(=O)N2CCCC2)cc1)N1CCCC1	none
O=C(OC(C(=O)NC1CCCCC1)c1ccc(C(F)(F)F)cc1)c1ccco1 (stereo not given)	MC4R ag barr 11.2 | MC4R barr conf inactive | MOR-DOR barr ag inactive
NC(=O)CC(NC(=O)c1ccc(Br)cc1)c1ccc(NCCc2ccc(F)cc2)c([N+](=O)[O-])c1 (stereo not given)	MC4R ag barr 13 | MC4R barr conf inactive | MOR-DOR barr ag inactive
Cc1ccc(OCC(=O)NC(=S)Nc2cccc(NC(=O)c3ccccc3)c2)cc1	MC4R ag barr 15 | MC4R barr conf 17 | MOR-DOR barr ag inactive
CCOC(=O)N1CCC(NC(=O)CCCN2C(=O)CSc3ncccc32)CC1	none
Cc1ccc(C(=O)C(C)OC(=O)Cn2cnc3c2c(=O)n(C)c(=O)n3C)cc1 (stereo not given)	none
O=C(/C=C/c1cc2ccccc2o1)c1ccccc1O	MC4R ag barr 14.7 | MC4R barr conf inactive | MOR-DOR barr ag inactive
N#Cc1ccccc1N/C=C/C(=O)c1ccc(Cl)cc1	MC4R ag barr 13 | MC4R barr conf inactive | MOR-DOR barr ag inactive
O=C(O)CCCCCN1C(=O)/C(=C/c2cn(-c3ccccc3)nc2-c2cccs2)SC1=S	none
Cc1ccc(C(=O)Nc2nc(C(N)Cc3ccc(C(F)(F)F)cc3)cs2)cc1 (stereo not given)	MC4R ag barr 10.8 | MC4R barr conf 24.5 | MOR-DOR barr ag inactive
CCCCCCCCNS(=O)(=O)CCNCCc1ccccc1	MC4R ag barr 10.0 | MC4R barr conf 16 | MOR-DOR barr ag inactive

Screens: PubChem, several laboratories
